According to ChEMBL document CHEMBL3243963, “Drugs derived from cannabinoids. 7. Tachycardia and analgesia structure-activity relationships in delta9-tetrahydrocannabinol and some synthetic analogues” (J Med Chem, 1978):

Experiments:
Mus musculus [1] = experiment: Analgesic activity in po dosed mouse by hot plate test; assay type: functional
Method in brief: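 Mouse hot-plate antinociception after oral dosing, ten mice per dose. ED50 with 95% confidence limits by computerized Litchfield–Wilcoxon method.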

Mus musculus [2] = experiment: Analgesic activity in po dosed mouse by anti-writhing test; assay type: functional
Method in brief: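 Mouse antiwrithing test after oral dosing, five mice per dose. ED50 (half-maximal effect dose) with 95% confidence limits by computerized modification of Litchfield–Wilcoxon.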

Rattus norvegicus = experiment: Toxicity in ip dosed Wistar rat assessed as tachycardia; assay type: organism-based; details: in vivo
Method in brief: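 Conscious rats on a warming plate, with rectal temperature kept below 39 °C. Heart rate taken from tail pulse sound (piezo contact microphone, tachograph). Agents given ip in absolute ethanol or distilled water according to solubility. Maximum heart-rate increase plotted against log dose. ED50 with 95% confidence limits by computerized Litchfield–Wilcoxon. Five, six or twelve rats per dose depending on compound.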

Structure (SMILES)	ED50 (Mus musculus [1])	ED50 (Mus musculus [2])	Activity (Rattus norvegicus)	ED50 (Rattus norvegicus)
Br.CCCCCC(C)C(C)c1cc(OC(=O)CCCN2CCOCC2)c2c(c1)OC(C)(C)C1=C2CC(C)CC1 (stereo unspecified)	0.5 mg/kg	2.3 mg/kg	Dose-dependent effect	2.13 mg/kg
CCCCCC(C)C(C)c1cc(O)c2c(c1)OC(C)(C)C1=C2CC(C)CC1 (mixture of isomers)	9.3 mg/kg	3 mg/kg	Dose-dependent effect	0.31 mg/kg
Br.CCCCCc1cc(OC(=O)CCCN2CCOCC2)c2c(c1)OC(C)(C)[C@@H]1CCC(C)=C[C@@H]21	168 mg/kg	> 40 mg/kg	Dose-dependent effect	0.092 mg/kg
CCCCCc1cc(O)c2c(c1)OC(C)(C)[C@@H]1CCC(C)=C[C@@H]21 [DRONABINOL]	> 100 mg/kg	43 mg/kg	Dose-dependent effect	0.062 mg/kg
CCCCCC(C)C(C)c1cc(OC(=O)CCCN2CCCCC2)c2c(c1)OC(C)(C)C1=C2CC(C)CC1.Cl (stereo unspecified)	15 mg/kg	25.9 mg/kg	Dose-dependent effect	1.92 mg/kg
C#CCN1CCC2=C(C1)c1c(OC(=O)CCCN3CCCCC3)cc(C(C)C(C)CCCCC)cc1OC2(C)C.Cl (stereo unspecified) [NABITAN HYDROCHLORIDE]	5.3 mg/kg	12 mg/kg	Dose-dependent effect	0.11 mg/kg
C#CCN1CCC2=C(C1)c1c(O)cc(C(C)C(C)CCCCC)cc1OC2(C)C (stereo unspecified)	7.7 mg/kg	4.3 mg/kg	Dose-dependent effect	0.061 mg/kg
C#CCN1CCC2=C(C1)c1c(OC(=O)C(C)CCN3CCCCC3)cc(C(C)C(C)CCCCC)cc1OC2(C)C.Cl (stereo unspecified)	4.6 mg/kg	12.2 mg/kg	Dose-dependent effect	0.4 mg/kg
C#CCN1CCC2=C(C1)c1c(OC(=O)C(C)CCN3CCCCC3C)cc(C(C)C(C)CCCCC)cc1OC2(C)C.Cl (stereo unspecified)	3.8 mg/kg	7.3 mg/kg	Dose-dependent effect	0.53 mg/kg
